Experimental data taken from ChEMBL document CHEMBL1134346, “Labeling and evaluation of N-[11C]methylated quinoline-2-carboxamides as potential radioligands for visualization of peripheral benzodiazepine receptors” (J Med Chem, 2001).

Experiments:
Rattus norvegicus [1] = species on record: Rattus norvegicus; test: Tissue (spleen) distribution in Albino male CD rats after 60 minutes expressed as percent of injected dose per gram of organ.; format: ADME, organism-based; conditions: in vivo, 1 h
Rattus norvegicus [2] = species on record: Rattus norvegicus; test: Tissue (testicle) distribution in Albino male CD rats after 30 minutes expressed as percent of injected dose per gram of organ.; format: ADME, organism-based; conditions: in vivo, 0.5 h
Procedure, shortened: (§1)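 Male albino CD rats (225-250 g) received the 11C-labelled radioligand in saline by tail-vein injection. Three rats per time point were decapitated under light ether anaesthesia at 5, 15, 30, 60 or 90 min. Blood was collected heparinized and plasma separated by centrifugation. The pituitary was dissected from the brain. Lung, liver (three-lobe pieces) and right deltoid muscle were sampled, washed in cold saline, gamma-counted and weighed. Results are %I.D./g.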

Rattus norvegicus [3] = species on record: Rattus norvegicus; test: Tissue (testicle) distribution in Albino male CD rats after 90 minutes expressed as percent of injected dose per gram of organ.; format: ADME, organism-based; conditions: in vivo, 1.5 h
Rattus norvegicus [4] = species on record: Rattus norvegicus; test: Tissue (kidney) distribution in Albino male CD rats after 30 minutes expressed as percent of injected dose per gram of organ.; format: ADME, organism-based; conditions: in vivo, 0.5 h
Procedure, shortened: (§2)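 Radioligand given in saline into tail vein of male albino CD rats (225-250 g); 100-200 µCi per animal, 1-2 Ci/µmol at injection depending on radioligand. Three rats per time point were decapitated under light ether anaesthesia. Blood, plasma, brain regions and washed organs were weighed and gamma-counted. Uptake is %I.D./g tissue, mean ± SD.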

Rattus norvegicus [5] = species on record: Rattus norvegicus; test: Tissue (kidney) distribution in Albino male CD rats after 60 minutes expressed as percent of injected dose per gram of organ.; format: ADME, organism-based; conditions: in vivo, 1 h; procedure, shortened: as §2
Rattus norvegicus [6] = species on record: Rattus norvegicus; test: Tissue (kidney) distribution in Albino male CD rats after 90 minutes expressed as percent of injected dose per gram of organ.; format: ADME, organism-based; conditions: in vivo, 1.5 h; procedure, shortened: as §2
Rattus norvegicus [7] = species on record: Rattus norvegicus; test: Tissue (liver) concentration of radioactivity at 30 min post-injection into Albino male CD rats with vehicle.; format: ADME, organism-based; conditions: in vivo, 0.5 h
Procedure, shortened: (§3)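 Separate groups of five rats received tail-vein PK 11195 (1.4-1.6 mg; 5 mg/kg) in 30 µL DMSO:EtOH 1:1, or vehicle alone, immediately before iv radioligand (90-170 µCi in saline, 0.9-1 Ci/µmol). Rats were decapitated at 30 min and tissues gamma-counted; values are %I.D./g.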

Rattus norvegicus [8] = species on record: Rattus norvegicus; test: Tissue (liver) distribution in Albino male CD rats after 60 minutes expressed as percent of injected dose per gram of organ.; format: ADME, organism-based; conditions: in vivo, 1 h; procedure, shortened: as §1
[9] = target: Translocator protein (Rattus norvegicus) (UniProt P16257); test: Tissue (lung) concentration of radioactivity at 30 min post-injection into Albino male CD rats after pretreatment with cold PK 11195.; format: functional
Procedure, shortened: (§4)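 Blocking study in male albino CD rats, five per group. Immediately before the 11C radioligand (in saline, i.v. tail vein), rats received 30 µL tail-vein PK 11195 (5 mg/kg; 1.4-1.6 mg) in DMSO:EtOH 1:1, or vehicle. Rats were decapitated at 30 min. Tissues were dissected, washed, gamma-counted and weighed as in the biodistribution study. Results are %I.D./g.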

Rattus norvegicus [10] = species on record: Rattus norvegicus; test: Tissue (lung) concentration of radioactivity at 30 min post-injection into Albino male CD rats with vehicle.; format: ADME, organism-based; conditions: in vivo, 0.5 h; procedure, shortened: as §4
Rattus norvegicus [11] = species on record: Rattus norvegicus; test: Tissue (lung) distribution in Albino male CD rats after 5 minutes expressed as percent of injected dose per gram of organ.; format: ADME, organism-based; conditions: in vivo; procedure, shortened: as §1
Rattus norvegicus [12] = species on record: Rattus norvegicus; test: Tissue (lung) distribution in Albino male CD rats after 60 minutes expressed as percent of injected dose per gram of organ.; format: ADME, organism-based; conditions: in vivo, 1 h; procedure, shortened: as §1
Rattus norvegicus [13] = species on record: Rattus norvegicus; test: Tissue (blood) distribution in Albino male CD rats after 15 minutes expressed as percent of injected dose per gram of organ.; format: ADME, organism-based; conditions: in vivo, 0.25 h; procedure, shortened: as §2
Rattus norvegicus [14] = species on record: Rattus norvegicus; test: Tissue (blood) distribution in Albino male CD rats after 5 minutes expressed as percent of injected dose per gram of organ.; format: ADME, organism-based; conditions: in vivo; procedure, shortened: as §2
Rattus norvegicus [15] = species on record: Rattus norvegicus; test: Tissue (blood) distribution in Albino male CD rats after 60 minutes expressed as percent of injected dose per gram of organ.; format: ADME, organism-based; conditions: in vivo, 1 h; procedure, shortened: as §2
Rattus norvegicus [16] = species on record: Rattus norvegicus; test: Tissue (adrenal gland) distribution in Albino male CD rats after 5 minutes expressed as percent of injected dose per gram of organ.; format: ADME, organism-based; conditions: in vivo; procedure, shortened: as §2
Rattus norvegicus [17] = species on record: Rattus norvegicus; test: Tissue (spleen) distribution in Albino male CD rats after 15 minutes expressed as percent of injected dose per gram of organ.; format: ADME, organism-based; conditions: in vivo, 0.25 h
Rattus norvegicus [18] = species on record: Rattus norvegicus; test: Tissue (muscle) distribution in Albino male CD rats after 30 minutes expressed as percent of injected dose per gram of organ.; format: ADME, organism-based; conditions: in vivo, 0.5 h; procedure, shortened: as §1
Rattus norvegicus [19] = species on record: Rattus norvegicus; test: Tissue (muscle) distribution in Albino male CD rats after 5 minutes expressed as percent of injected dose per gram of organ.; format: ADME, organism-based; conditions: in vivo; procedure, shortened: as §1
Rattus norvegicus [20] = species on record: Rattus norvegicus; test: Tissue (cortex) distribution in Albino male CD rats after 15 minutes expressed as percent of injected dose per gram of organ.; format: ADME, organism-based; conditions: in vivo, 0.25 h; procedure, shortened: as §2
Rattus norvegicus [21] = species on record: Rattus norvegicus; test: Tissue (cortex) distribution in Albino male CD rats after 60 minutes expressed as percent of injected dose per gram of organ.; format: ADME, organism-based; conditions: in vivo, 1 h; procedure, shortened: as §2
Rattus norvegicus [22] = species on record: Rattus norvegicus; test: Tissue (cortex) distribution in Albino male CD rats after 90 minutes expressed as percent of injected dose per gram of organ.; format: ADME, organism-based; conditions: in vivo, 1.5 h; procedure, shortened: as §2
Rattus norvegicus [23] = species on record: Rattus norvegicus; test: Tissue (muscle) distribution in Albino male CD rats after 60 minutes expressed as percent of injected dose per gram of organ.; format: ADME, organism-based; conditions: in vivo, 1 h; procedure, shortened: as §1
[24] = target: Translocator protein (Rattus norvegicus) (UniProt P16257); test: Tissue (pituitary) concentration of radioactivity at 30 min post-injection into Albino male CD rats after pretreatment with cold PK 11195.; format: functional, tissue-based; conditions: Pituitary gland; procedure, shortened: as §4
Rattus norvegicus [25] = species on record: Rattus norvegicus; test: Tissue (pituitary) concentration of radioactivity at 30 min post-injection into Albino male CD rats with vehicle.; format: ADME, organism-based, Pituitary gland; conditions: in vivo, 0.5 h; procedure, shortened: as §4
Rattus norvegicus [26] = species on record: Rattus norvegicus; test: Tissue (pituitary) distribution in Albino male CD rats after 30 minutes expressed as percent of injected dose per gram of organ.; format: ADME, organism-based, Pituitary gland; conditions: in vivo, 0.5 h; procedure, shortened: as §1
Rattus norvegicus [27] = species on record: Rattus norvegicus; test: Tissue (pituitary) distribution in Albino male CD rats after 60 minutes expressed as percent of injected dose per gram of organ.; format: ADME, organism-based, Pituitary gland; conditions: in vivo, 1 h; procedure, shortened: as §1
Rattus norvegicus [28] = species on record: Rattus norvegicus; test: Tissue (pituitary) distribution in Albino male CD rats after 90 minutes expressed as percent of injected dose per gram of organ.; format: ADME, organism-based, Pituitary gland; conditions: in vivo, 1.5 h; procedure, shortened: as §1
Rattus norvegicus [29] = species on record: Rattus norvegicus; test: Tissue (plasma) distribution in Albino male CD rats after 15 minutes expressed as percent of injected dose per gram of organ.; format: ADME, organism-based; conditions: in vivo, 0.25 h; procedure, shortened: as §1
Rattus norvegicus [30] = species on record: Rattus norvegicus; test: Tissue (plasma) distribution in Albino male CD rats after 90 minutes expressed as percent of injected dose per gram of organ.; format: ADME, organism-based; conditions: in vivo, 1.5 h; procedure, shortened: as §1
Rattus norvegicus [31] = species on record: Rattus norvegicus; test: Tissue (heart) distribution in Albino male CD rats after 15 minutes expressed as percent of injected dose per gram of organ.; format: ADME, organism-based; conditions: in vivo, 0.25 h; procedure, shortened: as §2
Rattus norvegicus [32] = species on record: Rattus norvegicus; test: Tissue (heart) distribution in Albino male CD rats after 90 minutes expressed as percent of injected dose per gram of organ.; format: ADME, organism-based; conditions: in vivo, 1.5 h; procedure, shortened: as §2
Rattus norvegicus [33] = species on record: Rattus norvegicus; test: Tissue (intestine) distribution in Albino male CD rats after 30 minutes expressed as percent of injected dose per gram of organ.; format: ADME, organism-based; conditions: in vivo, 0.5 h; procedure, shortened: as §2
Rattus norvegicus [34] = species on record: Rattus norvegicus; test: Tissue (intestine) distribution in Albino male CD rats after 90 minutes expressed as percent of injected dose per gram of organ.; format: ADME, organism-based; conditions: in vivo, 1.5 h; procedure, shortened: as §2
[35] = target: Translocator protein (Rattus norvegicus) (UniProt P16257); test: Tissue (kidney) concentration of radioactivity at 30 min post-injection into Albino male CD rats after pretreatment with cold PK 11195.; format: functional, tissue-based; procedure, shortened: as §3
Rattus norvegicus [36] = species on record: Rattus norvegicus; test: Tissue (blood) distribution in Albino male CD rats after 90 minutes expressed as percent of injected dose per gram of organ.; format: ADME, organism-based; conditions: in vivo, 1.5 h; procedure, shortened: as §2
Rattus norvegicus [37] = species on record: Rattus norvegicus; test: Tissue (cerebellum) distribution in Albino male CD rats after 5 minutes expressed as percent of injected dose per gram of organ.; format: ADME, organism-based; conditions: in vivo; procedure, shortened: as §2
[38] = target: Translocator protein (Rattus norvegicus) (UniProt P16257); test: Tissue (cortex) concentration of radioactivity at 30 min post-injection into Albino male CD rats after pretreatment with cold PK 11195.; format: functional; procedure, shortened: as §3
Rattus norvegicus [39] = species on record: Rattus norvegicus; test: Tissue (lung) distribution in Albino male CD rats after 15 minutes expressed as percent of injected dose per gram of organ.; format: ADME, organism-based; conditions: in vivo, 0.25 h; procedure, shortened: as §1
Rattus norvegicus [40] = species on record: Rattus norvegicus; test: Tissue (intestine) distribution in Albino male CD rats after 15 minutes expressed as percent of injected dose per gram of organ.; format: ADME, organism-based; conditions: in vivo, 0.25 h; procedure, shortened: as §2

Sequence of Translocator protein (Rattus norvegicus) (P16257 whole entry, looked up): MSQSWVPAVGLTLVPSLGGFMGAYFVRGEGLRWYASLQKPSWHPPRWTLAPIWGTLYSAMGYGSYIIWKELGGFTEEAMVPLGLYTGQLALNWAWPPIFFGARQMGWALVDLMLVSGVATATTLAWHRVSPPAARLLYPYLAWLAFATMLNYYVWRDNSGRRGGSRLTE

Compound: CCC(C)N(C)C(=O)c1nc2ccccc2c(-c2ccccc2F)c1C (stereo not given)
- I.D./g (Rattus norvegicus [1]): 0.65%
- I.D./g (Rattus norvegicus [2]): 0.09%
- I.D./g (Rattus norvegicus [3]): 0.08%
- I.D./g (Rattus norvegicus [4]): 0.55%
- I.D./g (Rattus norvegicus [5]): 0.51%
- I.D./g (Rattus norvegicus [6]): 0.46%
- I.D./g (Rattus norvegicus [7]): 0.35%
- I.D./g (Rattus norvegicus [8]): 0.45%
- I.D./g [9]: < 0.12%
- I.D./g (Rattus norvegicus [10]): 0.56%
- I.D./g (Rattus norvegicus [11]): 2.37%
- I.D./g (Rattus norvegicus [12]): 1.77%
- I.D./g (Rattus norvegicus [13]): 0.14%
- I.D./g (Rattus norvegicus [14]): 0.11%
- I.D./g (Rattus norvegicus [15]): 0.08%
- I.D./g (Rattus norvegicus [16]): 1.12%
- I.D./g (Rattus norvegicus [17]): 0.75%
- I.D./g (Rattus norvegicus [18]): 0.1%
- I.D./g (Rattus norvegicus [19]): 0.06%
- I.D./g (Rattus norvegicus [20]): 0.11%
- I.D./g (Rattus norvegicus [21]): 0.07%
- I.D./g (Rattus norvegicus [22]): 0.06%
- I.D./g (Rattus norvegicus [23]): 0.07%
- I.D./g [24]: > 0.06%
- I.D./g (Rattus norvegicus [25]): 0.09%
- I.D./g (Rattus norvegicus [26]): 0.12%
- I.D./g (Rattus norvegicus [27]): 0.14%
- I.D./g (Rattus norvegicus [28]): 0.15%
- I.D./g (Rattus norvegicus [29]): 0.09%
- I.D./g (Rattus norvegicus [30]): 0.04%
- I.D./g (Rattus norvegicus [31]): 0.86%
- I.D./g (Rattus norvegicus [32]): 0.58%
- I.D./g (Rattus norvegicus [33]): 0.31%
- I.D./g (Rattus norvegicus [34]): 0.24%
- I.D./g [35]: 0.12%
- I.D./g (Rattus norvegicus [36]): 0.05%
- I.D./g (Rattus norvegicus [37]): 0.1%
- I.D./g [38]: < 0.02%
- I.D./g (Rattus norvegicus [39]): 2.25%
- I.D./g (Rattus norvegicus [40]): 0.37%
